In ChEMBL document CHEMBL1140647, “Synthesis and evaluation of potent and selective beta3 adrenergic receptor agonists containing heterobiaryl carboxylic acids” (Bioorg Med Chem Lett, 2007):
pEC50: −log10 of the molar value.

Assays:
[1] = species: Homo sapiens; assay: Selectivity ratio of pEC50 for human beta3 adrenergic receptor over beta-2 adrenergic receptor
Method in brief: (§1)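 Ratio of […]. pEC50 values come from cAMP accumulation in CHO cells expressing cloned human β1, β2 or β3 receptors.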

[2] = Plasma clearance in dog at 0.2 mg/kg, iv; format: ADME, organism-based, Canis lupus familiaris; set-up: dose 0.2 mg/kg, route intravenous
Method in brief: (§2)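 Single intravenous dose of 0.2 mg/kg. Plasma drug levels measured by LC–MS/MS, and clearance and half-life derived from them.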

[3] = molecular target: T1, Beta-1 adrenergic receptor (Homo sapiens, UniProt P08588); assay: Agonist activity at human beta-1 adrenergic receptor expressed in CHO cells assessed as cAMP accumulation; format: functional, cell-based
Method in brief: (§3)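 cAMP accumulation measured in CHO cells expressing the cloned human receptor subtype. Potency given as pEC50; Emax is the fitted maximal response of the concentration-response, expressed as percent of the maximal response to R-(−)-isoproterenol. Values are from n ≥ 3 experiments unless noted (some n = 2), with standard deviation within 10%.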
Target sequence in this assay (P08588 whole entry): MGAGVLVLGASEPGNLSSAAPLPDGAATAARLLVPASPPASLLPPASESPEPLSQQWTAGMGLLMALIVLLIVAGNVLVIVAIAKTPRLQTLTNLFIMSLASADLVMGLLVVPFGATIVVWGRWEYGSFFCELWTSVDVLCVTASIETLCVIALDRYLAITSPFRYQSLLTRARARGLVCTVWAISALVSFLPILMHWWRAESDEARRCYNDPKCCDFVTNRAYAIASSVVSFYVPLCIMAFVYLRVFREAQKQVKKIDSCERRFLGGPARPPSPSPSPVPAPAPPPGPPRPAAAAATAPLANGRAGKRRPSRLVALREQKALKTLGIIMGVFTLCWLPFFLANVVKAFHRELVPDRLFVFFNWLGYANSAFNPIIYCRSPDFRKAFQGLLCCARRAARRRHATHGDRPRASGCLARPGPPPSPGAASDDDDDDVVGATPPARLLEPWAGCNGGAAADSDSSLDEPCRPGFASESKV

[4] = molecular target: T2, Beta-2 adrenergic receptor (Homo sapiens, UniProt P07550); assay: Agonist activity at human beta-2 adrenergic receptor expressed in CHO cells assessed as cAMP accumulation; format: functional, cell-based; method in brief: as §3
Target sequence in this assay (P07550 whole entry): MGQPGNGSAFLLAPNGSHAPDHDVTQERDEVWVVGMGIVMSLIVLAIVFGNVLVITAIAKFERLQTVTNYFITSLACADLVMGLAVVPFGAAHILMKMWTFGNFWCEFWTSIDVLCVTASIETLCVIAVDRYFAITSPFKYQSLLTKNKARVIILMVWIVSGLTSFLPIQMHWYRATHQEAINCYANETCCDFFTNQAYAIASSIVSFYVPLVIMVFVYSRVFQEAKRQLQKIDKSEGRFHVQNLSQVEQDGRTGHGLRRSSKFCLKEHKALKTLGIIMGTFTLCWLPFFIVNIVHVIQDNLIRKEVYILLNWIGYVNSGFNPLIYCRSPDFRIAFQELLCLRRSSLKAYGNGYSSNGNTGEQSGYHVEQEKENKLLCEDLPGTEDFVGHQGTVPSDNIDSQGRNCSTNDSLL

[5] = molecular target: T1, Beta-1 adrenergic receptor; assay: Agonist activity at human beta-1 adrenergic receptor expressed in CHO cells assessed as cAMP accumulation relative to R-(-)-isoproterenol; format: functional, cell-based; method in brief: as §3
Target sequence in this assay (P08588 whole entry, looked up): as the sequence (P08588 whole entry) above

[6] = Half life in dog at 0.2 mg/kg, iv; format: ADME, organism-based, Canis lupus familiaris; set-up: dose 0.2 mg/kg, route intravenous; details: in vivo; method in brief: as §2
[7] = molecular target: T3, Beta-3 adrenergic receptor (Homo sapiens, UniProt P13945); assay: Agonist activity at human beta-3 adrenergic receptor expressed in CHO cells assessed as cAMP accumulation; format: functional, cell-based; method in brief: as §3
Target sequence in this assay (P13945 whole entry): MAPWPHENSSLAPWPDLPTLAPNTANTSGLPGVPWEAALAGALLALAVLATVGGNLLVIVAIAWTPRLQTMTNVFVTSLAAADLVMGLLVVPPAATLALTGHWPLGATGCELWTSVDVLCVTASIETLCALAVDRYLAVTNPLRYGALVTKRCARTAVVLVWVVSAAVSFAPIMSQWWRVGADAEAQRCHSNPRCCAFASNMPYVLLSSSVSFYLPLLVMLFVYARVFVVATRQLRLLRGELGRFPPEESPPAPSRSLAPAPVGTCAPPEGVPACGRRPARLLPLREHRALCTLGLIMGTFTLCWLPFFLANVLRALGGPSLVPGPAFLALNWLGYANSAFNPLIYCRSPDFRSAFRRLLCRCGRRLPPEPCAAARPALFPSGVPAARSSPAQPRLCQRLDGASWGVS

[8] = molecular target: T2, Beta-2 adrenergic receptor; assay: Agonist activity at human beta-2 adrenergic receptor expressed in CHO cells assessed as cAMP accumulation relative to R-(-)-isoproterenol; format: functional, cell-based; method in brief: as §3
Target sequence in this assay (P07550 whole entry, looked up): as the sequence (P07550 whole entry) above

[9] = species: Homo sapiens; assay: Selectivity ratio of pEC50 for human beta-3 adrenergic receptor over beta-1 adrenergic receptor; method in brief: as §1
[10] = molecular target: T3, Beta-3 adrenergic receptor; assay: Agonist activity at human beta-3 adrenergic receptor expressed in CHO cells assessed as cAMP accumulation relative to R-(-)-isoproterenol; format: functional, cell-based; method in brief: as §3
Target sequence in this assay (P13945 whole entry, looked up): as the sequence (P13945 whole entry) above

[11] = tested on: Mus musculus; assay: Reduction of glucose level in db/db mouse serum at 1 mg/kg, po bid for 14 days; format: functional
Method in brief: (§4)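 Male db/db mice, 60 days old at the start of dosing, 10 per group. Dosed by oral gavage twice daily for 14 days in 0.025 M methanesulfonic acid vehicle, with dosing solutions prepared fresh daily. Day 0 baseline taken from 10 exsanguinated mice. Mice were sacrificed on days 7 and 14, and serum glucose was measured on an automated chemistry analyzer against vehicle-treated mice.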

[12] = tested on: Mus musculus; assay: Reduction of glucose level in db/db mouse serum at 0.3 mg/kg, po bid for 14 days; format: functional; method in brief: as §4
[13] = tested on: Mus musculus; assay: Reduction of glucose level in db/db mouse serum at 0.03 mg/kg, po bid for 14 days; format: functional; method in brief: as §4
[14] = tested on: Mus musculus; assay: Reduction of glucose level in db/db mouse serum at 0.1 mg/kg, po bid for 14 days; format: functional; method in brief: as §4

Compound | Selectivity ratio [1] | clearance [2] [mL/min/kg] | pEC50 [3] | pEC50 [4] | Emax [5] [%] | half-life [6] [h] | pEC50 [7] | Emax [8] [%] | Selectivity ratio [9] | Emax [10] [%] | Activity [11] [mg/dL] | Activity [12] [mg/dL] | Activity [13] [mg/dL] | Activity [14] [mg/dL]
C[C@H](CNc1cccc(-c2ocnc2C(=O)O)c1)NC[C@H](O)c1cccc(Cl)c1 | 79 | 5.3 | 6.40 | 6.50 | 14 | ≤ 1 | 8.40 | 49 | 100 | 102 | – | – | – | –
C[C@H](CNc1cccc(-c2sccc2C(=O)O)c1)NC[C@H](O)c1cccc(Cl)c1 | 13000 | 5.3 | 5.90 | 6.10 | < 7 | ≤ 1 | 10.20 | 9 | 20000 | 85 | – | – | – | –
O=C(O)c1ccoc1-c1cccc(NCCNC[C@H](O)c2cccc(Cl)c2)c1 | 320 | 0.65 | 5.30 | 5.60 | < 5 | 6.1 | 8.10 | < 5 | 630 | 91 | 183 | 191 | 376 | 255
C[C@H](CNc1cccc(-c2csc(C(=O)O)n2)c1)NC[C@H](O)c1cccc(Cl)c1 | 50 | – | 7.00 | 7.00 | 20 | – | 8.70 | 76 | 50 | 97 | – | – | – | –
C[C@H](CNc1ccc(-c2sccc2C(=O)O)cc1)NC[C@H](O)c1cccc(Cl)c1 | 1600 | – | 7.00 | 6.20 | 14 | – | 9.40 | 19 | 250 | 96 | – | – | – | –
C[C@H](CNc1ccc(-c2nc(C(=O)O)cs2)cc1)NC[C@H](O)c1cccc(Cl)c1 | 8 | – | 7.70 | 7.30 | 21 | – | 8.20 | 41 | 3 | 100 | – | – | – | –
C[C@H](CNc1ccc(CC(=O)O)cc1)NC[C@H](O)c1cccc(Cl)c1 | 3 | – | – | – | – | – | – | – | 5 | – | – | – | – | –
C[C@H](CNc1ccc(-c2csc(C(=O)O)n2)cc1)NC[C@H](O)c1cccc(Cl)c1 | 32 | – | 7.92 | 7.30 | 19 | – | 8.80 | 63 | 8 | 100 | – | – | – | –
C[C@H](CNc1ccc(-c2nc(C(=O)O)co2)cc1)NC[C@H](O)c1cccc(Cl)c1 | 6 | – | 7.90 | 7.00 | 23 | – | 7.80 | 53 | 0.8 | 92 | – | – | – | –
C[C@H](CNc1cccc(-c2nc(C(=O)O)cs2)c1)NC[C@H](O)c1cccc(Cl)c1 | 200 | 5.3 | 7.10 | 6.80 | 21 | ≤ 1 | 9.10 | 48 | 100 | 97 | – | – | – | –
C[C@H](CNc1ccc(CCC(=O)O)cc1)NC[C@H](O)c1cccc(Cl)c1 | 16 | – | – | – | – | – | – | – | 10 | – | – | – | – | –
O=C(O)c1ccsc1-c1cccc(NCCNC[C@H](O)c2cccc(Cl)c2)c1 | 4000 | 1.5 | 5.40 | 5.30 | < 2 | 1.6 | 8.90 | < 5 | 3200 | 103 | – | – | – | –
C[C@H](CNc1ccc(-c2occc2C(=O)O)cc1)NC[C@H](O)c1cccc(Cl)c1 | 250 | 5.3 | 7.70 | 7.10 | 18 | ≤ 1 | 9.50 | 36 | 63 | 85 | – | – | – | –
C[C@H](CNc1cccc(-c2nc(C(=O)O)co2)c1)NC[C@H](O)c1cccc(Cl)c1 | 8 | – | 6.80 | 6.90 | 30 | – | 7.80 | 39 | 10 | 115 | – | – | – | –
C[C@H](CNc1cccc(-c2occc2C(=O)O)c1)NC[C@H](O)c1cccc(Cl)c1 | 500 | 5.3 | 7.00 | 6.90 | 14 | ≤ 1 | 9.60 | 38 | 400 | 87 | – | – | – | –
C[C@H](CNc1ccc(-c2ocnc2C(=O)O)cc1)NC[C@H](O)c1cccc(Cl)c1 | 320 | 5.3 | 7.60 | 6.40 | 24 | ≤ 1 | 8.90 | 55 | 20 | 90 | – | – | – | –
